Assay results from PMC6030940 (International Journal of Nanomedicine, 2018).
“Also recorded” adds a separate entry of the source.

Tests used:
[1] = Morphology and size by scanning electron microscopy; format: physicochemical; details: SEM images
Summary of the method: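 Samples were fixed on SEM stubs with double-sided adhesive tape and coated with Au. They were imaged by scanning electron microscopy at 15 kV acceleration voltage.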

[2] = has been reported; cited from earlier work
[3] = tested on: MDCK-MDR1 cell monolayer; assay: Bidirectional transport across MDCK-MDR1 cell monolayer; details: BBR in the presence of 10 µM verapamil
[4] = tested on: P-gp (MDR1); assay: as above; details: dog, MDCK-MDR1, pH 7.4
[5] = tested on: Pgp; assay: as above; details: dog, MDCK-MDR1, pH 7.4
[6] = tested on: Pgp mRNA in T84 cells; details: 10 µM, 72 h; cited from earlier work
[7] = tested on: Pgp expression in kidney cancer cells; details: 5 ng/mL, 72 h; cited from earlier work
[8] = target: T1, Pgp (Homo sapiens, UniProt P08183); assay: Cellular uptake of Rhodamine123 by MDCK-MDR1 cells; format: cell-based; details: 37°C, 90 min, Figure 2
[9] = no reference given; cited from earlier work
[10] = target: T1, Pgp; assay: Cellular uptake of BBR in MDCK-MDR1 cells; format: cell-based; details: BS20 8.1 µM, BBR 100 µM, 37°C, 90 min
[11] = tested on: Pgp protein expression in MDCK-MDR1 cells; assay: Cellular Pgp protein expression, Western blotting; format: cell-based; details: BS20 5 or 10 µM, 3 h and 24 h
[12] = tested on: Pgp mRNA expression in MDCK-MDR1 cells; assay: Pgp mRNA expression, real-time quantitative PCR; format: cell-based; details: normalized to GAPDH
Summary of the method: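 MDCK-MDR1 cells (DMEM, 10% FBS, 37°C, 5% CO2) were exposed to the test surfactant for 3 or 24 h. Total RNA was kit-extracted and reverse-transcribed with gDNA eraser. qPCR ran 95°C 30 s, then 40 cycles of 95°C 5 s and 60°C 30 s, followed by melt-curve analysis. Pgp expression was normalised to GAPDH by the 2−ΔΔCq method.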

[13] = tested on: intracellular ATP in MDCK-MDR1 cells; assay: Intracellular ATP level, ATPlite luminescence assay; format: cell-based, canine; details: BS20 5 or 10 µM
Summary of the method: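 MDCK-MDR1 cells were seeded at 1 × 10^4 cells/well, left to adhere overnight, then exposed to the test surfactant at 5 or 10 μM for 3 or 24 h. Cells were lysed by three freeze-thaw cycles in lysis reagent. Substrate reagent was added and plates rocked 10 min at room temperature. ATPlite luminescence was read on a plate reader.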

[14] = target: human Pgp membrane (Homo sapiens, UniProt P08183); assay: Pgp ATPase activity, Pgp-Glo assay system; details: 37°C, 120 min
[15] = tested on: Caco-2 monolayer; details: previous study; cited from earlier work

T1 sequence (P08183 whole entry): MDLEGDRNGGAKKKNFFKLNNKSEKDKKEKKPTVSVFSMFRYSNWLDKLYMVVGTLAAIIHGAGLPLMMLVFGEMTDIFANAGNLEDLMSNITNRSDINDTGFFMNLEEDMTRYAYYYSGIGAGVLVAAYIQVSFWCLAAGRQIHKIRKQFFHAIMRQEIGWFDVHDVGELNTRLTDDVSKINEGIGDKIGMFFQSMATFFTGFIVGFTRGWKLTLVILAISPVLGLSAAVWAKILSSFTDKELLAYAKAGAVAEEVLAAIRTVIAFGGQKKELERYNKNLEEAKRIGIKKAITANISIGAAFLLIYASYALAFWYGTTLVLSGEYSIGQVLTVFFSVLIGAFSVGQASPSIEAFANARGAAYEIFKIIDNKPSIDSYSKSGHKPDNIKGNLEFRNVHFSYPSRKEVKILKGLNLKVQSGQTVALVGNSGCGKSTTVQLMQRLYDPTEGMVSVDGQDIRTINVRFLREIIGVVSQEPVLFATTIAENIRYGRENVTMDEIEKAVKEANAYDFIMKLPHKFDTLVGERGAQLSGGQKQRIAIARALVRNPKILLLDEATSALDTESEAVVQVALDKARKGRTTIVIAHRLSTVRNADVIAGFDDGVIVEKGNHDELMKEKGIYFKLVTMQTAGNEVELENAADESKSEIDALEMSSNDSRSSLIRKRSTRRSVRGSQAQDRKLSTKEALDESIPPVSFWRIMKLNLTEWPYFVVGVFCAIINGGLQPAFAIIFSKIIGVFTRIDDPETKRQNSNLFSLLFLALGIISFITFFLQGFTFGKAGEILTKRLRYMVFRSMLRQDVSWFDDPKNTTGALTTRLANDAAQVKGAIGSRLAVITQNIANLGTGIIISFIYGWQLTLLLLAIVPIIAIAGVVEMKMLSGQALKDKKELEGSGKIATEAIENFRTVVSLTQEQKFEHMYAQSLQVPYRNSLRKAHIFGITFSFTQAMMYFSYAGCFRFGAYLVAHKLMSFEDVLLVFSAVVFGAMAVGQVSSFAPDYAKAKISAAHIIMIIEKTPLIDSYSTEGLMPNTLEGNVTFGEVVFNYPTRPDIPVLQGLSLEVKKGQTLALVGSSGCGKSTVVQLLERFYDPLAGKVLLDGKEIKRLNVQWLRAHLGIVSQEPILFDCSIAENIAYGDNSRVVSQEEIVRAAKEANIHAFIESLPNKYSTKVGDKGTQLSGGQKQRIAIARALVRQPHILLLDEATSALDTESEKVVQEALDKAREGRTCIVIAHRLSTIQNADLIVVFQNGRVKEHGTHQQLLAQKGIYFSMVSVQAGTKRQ
Sequence of human Pgp membrane (P08183 whole entry): as above

## COc1ccc2cc3[n+](cc2c1OC)CCc1cc2c(cc1-3)OCO2 [BBR, Berberine]
[1]
  size by SEM: 1–2 µm
[2]
  oral bioavailability: < 1%
[3]
  absorptive quotient (AQ): 0.344
  secretory quotient (SQ): 1.16
[4]
  efflux ratio at 120 min, 10 µM: 7.12
[5]
  Papp A→B at 120 min, 10 µM: 0.4 ± 0.01 ×10⁻⁶ cm/s
  Papp B→A at 120 min, 10 µM: 2.85 ± 0.04 ×10⁻⁶ cm/s

## CC(C)CN(C[C@@H](O)[C@H](Cc1ccccc1)NC(=O)O[C@H]1CCOC1)S(=O)(=O)c1ccc(N)cc1 [amprenavir]
[6]
  increase of mRNA levels of Pgp: 5.1 fold

## C/C=C1\NC(=O)[C@H]2CSSCC/C=C/[C@H](CC(=O)N[C@H](C(C)C)C(=O)N2)OC(=O)[C@H](C(C)C)NC1=O [depsipeptide]
[7]
  increased expression levels of Pgp: 6.3 fold

## C=C[C@H]1C[N@@]2CC[C@H]1C[C@@H]2[C@@H](O)c1ccnc2ccc(OC)cc12 [quinidine]
[6]
  increase of mRNA levels of Pgp: 3.8 fold

## D-α-Tocopherol polyethylene glycol 1000 succinate [TPGS]
[8]
  effect on intracellular accumulation of Rho123: most powerful nonionic surfactant with the function of Pgp inhibition
[9]
  critical micelle concentration: 0.02 mM

## polyoxyethylene (20) stearyl ether [BS20]
[10]
  increase of cellular uptake of BBR vs BBR group: 4.1 fold
[8]
  effect on intracellular accumulation of Rho123: presented the most potency on increasing the intracellular accumulation of Rho123
[11]
  Pgp protein expression: no significant changes in Pgp protein expression
[12]; BS20 5 µM, 3 h
  Pgp mRNA expression: 0.9 fold
[12]; BS20 5 µM, 24 h
  Pgp mRNA expression: 2.3 fold
[12]; BS20 10 µM, 3 h
  Pgp mRNA expression: 1.4 fold
[12]; BS20 10 µM, 24 h
  Pgp mRNA expression: 3.8 fold
[13]; 3 h
  activity of intracellular ATP: dose-dependently inhibited; also recorded: inhibited the activity of intracellular ATP
[13]; 24 h
  activity of intracellular ATP: reversed to normal level
[1]
  size by SEM: > 5 µm
[9]
  critical micelle concentration: 0.006 mM
[14]; BS20 5 µM
  stimulation of Pgp-ATPase activity vs normal control (basal level): 3.5 fold
[14]; BS20 10 µM
  stimulation of Pgp-ATPase activity vs normal control (basal level): 4.5 fold

## polyoxyethylene (23) lauryl ether [Brij-35]
[15]
  permeation of bis(12)-hupyridone through Caco-2 monolayer: significantly increase the permeation
